Experimental data as given in the EternaBench riboswitch data.

Tested on: MS2 coat protein
Assay: apparent Kd, MS2 coat protein; higher = weaker binding; RNA-MaP array
Procedure, shortened: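 Designed RNAs were produced on an Illumina sequencing chip by transcription of sequenced DNA templates. Binding to fluorescently labeled MS2 coat protein (1.5 nM to 3 μM) was measured at room temperature with or without input ligand. The apparent Kd is the median of per-cluster binding-curve fits. Designs were excluded when measured on fewer than 10 clusters.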

[1] = designed as: OFF switch for flavin mononucleotide, no ligand
[2] = ligand present: flavin mononucleotide, designed as: OFF switch for flavin mononucleotide
[3] = designed as: ON switch for flavin mononucleotide, no ligand
[4] = ligand present: flavin mononucleotide, designed as: ON switch for flavin mononucleotide
[5] = designed as: OFF switch for tryptophan, no ligand
[6] = ligand present: tryptophan, designed as: OFF switch for tryptophan
[7] = designed as: ON switch for tryptophan, no ligand
[8] = ligand present: tryptophan, designed as: ON switch for tryptophan

UCAUCGAGAGAGGAUAUCGUAGCAAUUCACCAGCGAGAAGGCUCGACAUGAGGAUCACCCAUGUGGCUCCGCUU
apparent Kd [1]: 24.2 nM
apparent Kd [2]: 73.6 nM

CCUCUCUUCCAGAAGGCUAUCCUAGCAUACGAUAGAGGAUAUGGACCACAAUACGGGUAGAGACACAUGAGGAUCACCCAUGUU
apparent Kd [3]: 72.4 nM
apparent Kd [4]: 185 nM

CCGGCAACGUAAGGAUAUGAUUCGCGUCUUGACAUGAGGAUCACCCAUGUAACUGUCGAAAUGGCUCAGAAGGUACCAGUGCCC
apparent Kd [3]: 26.6 nM
apparent Kd [4]: 17.9 nM

AACAUACAUGAGGAUCACCCAUGUCAAGAGAUGAAAGGAUAUAACUCUAUCAGGGUAAAGUAAGAAGGUUCGACUA
apparent Kd [3]: 23.5 nM
apparent Kd [4]: 20.1 nM

UGAGUUUACUGAGGAUAUUCGGGUCCGACGACAUGAGGAUCACCCAUGUUAGUAAUGCUGCAAGGGAAGAAGGCAGAAAGAACU
apparent Kd [1]: 13.7 nM
apparent Kd [2]: 10.7 nM

AAUAAGUUAGGAUAUUCAGGAGCAGCGCAAUGGUACGAGUCGAAGAAGGAACAUGAGGAUCACCCAUGUGAACC
apparent Kd [1]: 11.2 nM
apparent Kd [2]: 11.5 nM

UGGGCGGAAGGAUAUACAUGAGGAUCACCCAUGUGUCUUUUGCUGAUGGGUGCAUAGUGUAGAAGGUCCAGUGU
apparent Kd [1]: 93.7 nM
apparent Kd [2]: 38.8 nM

GCGUGACAUGAGGAUCACCCAUGUGGCCUCGGGCUAGGAUAUGCUGAUAUACUCACCACCGCAGAAGGAGCUUCAC
apparent Kd [3]: 142 nM
apparent Kd [4]: 131 nM

UAUAACGAAAGAGGAUAUAUCGGCCGUCUACGGAUAGAAGGCUUUCGCUAUGGCACUGAUGAUCUACAUGAGGAUCACCCAUGU
apparent Kd [1]: 7.91 nM
apparent Kd [2]: 7.19 nM

UAUUUGGGCAAGAAGGCAGGUUACAGCCAGCAUUAUCCACAUGAGGAUCACCCAUGUUCGGCGACUGAGGAUAUUGCCAAACCU
apparent Kd [1]: 38.5 nM
apparent Kd [2]: 37.5 nM

UAGCGUUCCUCAGGAUAUCCUUAAGUGGACAUGAGGAUCACCCAUGUGUGAUUCUGGGUGUUAUGGGAGAAGGGAGGGUGAUGA
apparent Kd [1]: 300 nM
apparent Kd [2]: 47.5 nM

GGAUCACAUGAGGAUCACCCAUGUCAGGAUAUUAUGCCCUCCCAGUUGCUGAGACAUUUAAGAAGGGACGUGUA
apparent Kd [1]: 13.5 nM
apparent Kd [2]: 14.3 nM

UGUUUGCAAAGAGGAUAUUGGCCAACUGCUGGACAAGAAGGCUUUUAACAAGAUCCUUACAUGAGGAUCACCCAUGUUAGCGUA
apparent Kd [1]: 69.2 nM
apparent Kd [2]: 115 nM

UCAUAUUAAGGCGAGGAUAUACACGAUCCCACAUGAGGAUCACCCAUGUUUUGAUCAUGCCCUGUGUAGAAGGCGCACCUACGGGA
apparent Kd [3]: 78.9 nM
apparent Kd [4]: 49.5 nM

UCCCAGUAACAUGAGGAUCACCCAUGUUGGAGUGUGCCUGCUCAGGAUAUUCGCGGCAUAAAAGUGAAGAAGGGAGCUCAAACG
apparent Kd [1]: 13.1 nM
apparent Kd [2]: 11.3 nM

UUGCAACAAACAGGAUAUACGCGGACUUCACGGGUAGAAGGGUUCGACCAGGAGAUAUCCCACAUGAGGAUCACCCAUGUCGUC
apparent Kd [1]: 163 nM
apparent Kd [2]: 130 nM

AGCUAUUCGGGUAAGGAUAUCGAUGUUGUUACAUGAGGAUCACCCAUGUUGCUCGACAUCAGUGACGAGAAGGUACAGCGUGGUAU
apparent Kd [3]: 8.89 nM
apparent Kd [4]: 8.79 nM

ACAGACAAGUAGAAGGCAAUGAGGAGUGAAAAUUGAGGAUAUACCAGCAUGAGUGCCUACAUGAGGAUCACCCAUGUGUAGAUU
apparent Kd [1]: 388 nM
apparent Kd [2]: 395 nM

GGUCUACAUGAGGAUCACCCAUGUGAGUUCACGGCAGGAUAUGGGUGCCUUUUUAGGCUACCAGAAGGGCCCUCUG
apparent Kd [3]: 38.1 nM
apparent Kd [4]: 19.2 nM

CGAAGACAUGAGGAUCACCCAUGUAAGGAUAUUCAAAGAGCGCACCUGAAUGCCCUAUGAAGAAGGUACCGGGC
apparent Kd [1]: 69.9 nM
apparent Kd [2]: 52.1 nM

GCAUAUGCAUACAUGAGGAUCACCCAUGUGGAACUAAGGGCGAAGGAUAUGUGUUAAACUACGAGACAGAAGGUCGUGAGUAGA
apparent Kd [3]: 19.9 nM
apparent Kd [4]: 15.2 nM

CAAGAAUGACGUACAGAUAACAAUAACGAUACCAGUACAUCAUUAUACCCUUGGCAGCGUUUCACAUGAGGAUCACCCAUGUACA
apparent Kd (designed as: OFF switch for theophylline, no ligand): 17.4 nM
apparent Kd (ligand present: theophylline, designed as: OFF switch for theophylline): 18.4 nM

CUCGUGUGAGGAUAUUGAUCACAGGUCACGGUGCAGGAAUACAAGAAGGCACAUGAGGAUCACCCAUGUAACCG
apparent Kd [1]: 15.7 nM
apparent Kd [2]: 45 nM

AGAUCGCAAUAAGGAUAUGCACCUAAGACUCAAAGAACUCUUGACAUGAGGAUCACCCAUGUAACGCAGAAGGUAUAUGACUCA
apparent Kd [3]: 21 nM
apparent Kd [4]: 15.1 nM

AGUUCACAGGUGAGGAUAUCGGAGCACACAGACAGCGAGAAGGCACAUGAGGAUCACCCAUGUGGUCAGAAAAC
apparent Kd [1]: 8.73 nM
apparent Kd [2]: 10.8 nM

CAUUCUUUAGUAAGGAUAUCAACUUGUUUAUAUAAUGAGAAGGUACAUGAGGAUCACCCAUGUCUCACAUCGGU
apparent Kd [1]: 8.72 nM
apparent Kd [2]: 7.9 nM

UGCACCGCAGGAUAUACAAUGGAGGACGUUGUGAAUCAUAGACAUGAGGAUCACCCAUGUAGAAGGGCGUAUAA
apparent Kd [1]: 34 nM
apparent Kd [2]: 78.5 nM

AUGCUGUGAGGAUAUCAGUCCCAGAAAAGCUGGCCGCUGACUGAGAAGGCACAUGAGGAUCACCCAUGUUCAAC
apparent Kd [1]: 10.2 nM
apparent Kd [2]: 15.7 nM

ACAUACAUGAGGAUCACCCAUGUGGGAUCUUCCUCUAAAACUAAGGAUAUGUCAGUUGGUUAACUACAGAAGGUAGGUCGGAAC
apparent Kd [1]: 313 nM
apparent Kd [2]: 306 nM

UCCGGUGACCUAGGAUAUCGUUCAACUAACAUGAGGAUCACCCAUGUGGUCUGUUUUAUGCCUGUCGAGAAGGAGGUGGAUAAG
apparent Kd [1]: 64.2 nM
apparent Kd [2]: 55.6 nM

CCACCAACAGGAUAUACGCUGAGGUUUUCUAACGGUCAUGUACAUGAGGAUCACCCAUGUAGAAGGGUUGUAGG
apparent Kd [1]: 37 nM
apparent Kd [2]: 55.6 nM

ACUGAUUAUGUGAGGAUAUCGCUUUCAGGCAGAAACGAGAAGGCACAUGAGGAUCACCCAUGUUACGUCCACUG
apparent Kd [1]: 6.64 nM
apparent Kd [2]: 9.56 nM

AGUGGGUUUCAGGAUAUAAUAUUAUCAACCAUAUUAGAAGGGAAUACAUGAGGAUCACCCAUGUUGAGUAUACG
apparent Kd [1]: 11.7 nM
apparent Kd [2]: 9.38 nM

GACGUGGUGAAGAAGGGCUGACGUAACCGGUGAGCAGGAUAUUCGACUCAUUAAUACAUGAGGAUCACCCAUGUUCGGUAGCGC
apparent Kd [1]: 24.8 nM
apparent Kd [2]: 68 nM

GCGUGUUAUAGUCAUCGUGAGCGUCCAUCCCGAGGACCGGUACGGCCGCCACUCGCCACAGGACAUGAGGAUCACCCAUGUUAUG
apparent Kd [5]: 15 nM
apparent Kd [6]: 17 nM

AAAUUAACGAAGAAGGCCUGACGACAUGACUACAUGAGGAUCACCCAUGUUGCAGCACAAUAUAAGGAGGAUAUUCGACAAGCU
apparent Kd [3]: 10.2 nM
apparent Kd [4]: 6.86 nM

CAGGAUCCGAAGAAGGGCAUCGGCCACAGGGCUGCAGGAUAUUCAAUUCAUGCAACAUGAGGAUCACCCAUGUAAUGGGCCGUU
apparent Kd [1]: 27.5 nM
apparent Kd [2]: 22.3 nM

CUUGUGUGAGGAUAUUAGACACAAUCCGACAGCGGGAUAGUUAAGAAGGCACAUGAGGAUCACCCAUGUUGAGU
apparent Kd [1]: 44.2 nM
apparent Kd [2]: 81.2 nM

UUACGGGAAGGAUAUCAUUGAAGGUACAUGAGGAUCACCCAUGUCUGAUGCGCAUCGCCGUGAGAAGGUCCUGCUU
apparent Kd [1]: 38.2 nM
apparent Kd [2]: 14.9 nM

UCCUAUUCAGGAUAUGCGACACGAAACAUGAGGAUCACCCAUGUCUGGGCACCUCAAAGCGCAGAAGGGAACAACG
apparent Kd [1]: 665 nM
apparent Kd [2]: 321 nM

AGGUAGCGAGACUUACAUGAGGAUCACCCAUGUACCACGCGGAAGGAUAUAACGGCAGGCUUUGCUUAGAAGGUCCGCGGUACU
apparent Kd [1]: 26.9 nM
apparent Kd [2]: 20.4 nM

GUAUUACGGACGGCCGCCACUGUGGGACAUGAGGAUCACCCAUGUGGCGCUACUUACAAGUGCGACAGGACCGGGUCAUGGUUUG
apparent Kd [7]: 811 nM
apparent Kd [8]: 301 nM

GAGCCACAUGAGGAUCACCCAUGUCAGGAUAUCGCAAGCGGGAAUAAGCCAACGUCUACGAGAAGGGACUAAUG
apparent Kd [1]: 9.79 nM
apparent Kd [2]: 10.3 nM

CCCUCGUCAACGGCCGCCACUGUGAUUCACUAAGAUAAUAUUGCACAUGAGGAUCACCCAUGUCUCAGGACCGGGUUGGUGUGUC
apparent Kd [7]: 105 nM
apparent Kd [8]: 65.9 nM

AACUGAAGCACCUUAUGCGGCGGCAAAACCCGAGGACCGGUACGGCCGCCACUCGAGUCGCAACAUGAGGAUCACCCAUGUGUAU
apparent Kd [5]: 51.3 nM
apparent Kd [6]: 117 nM

GCAAGGGUGCGAGGAUAUAUUAGAGUCUCUGGAAUAGAAGGCGCAAACAGUGUACAUGAGGAUCACCCAUGUGUAUAUACUGCU
apparent Kd [1]: 11 nM
apparent Kd [2]: 10.2 nM

UGCCCACAGGAGAAGGUGGCUCAACCAGAGCGCCAAGGAUAUCCGGAGUUACUCCUCACUACAUGAGGAUCACCCAUGUUUCAU
apparent Kd [1]: 71.5 nM
apparent Kd [2]: 54.6 nM

GCGCUAUUUAUUGAUACCAGAUACAGGAAUCACAUGAGGAUCACCCAUGUGGAAUGAAGGAUCCCUUGGCAGCAAUAGUCAAAAU
apparent Kd (designed as: ON switch for theophylline, no ligand): 17.8 nM
apparent Kd (ligand present: theophylline, designed as: ON switch for theophylline): 10.8 nM

ACCCGCUCCUGAGGAUAUCCGGCAUGACAUGAGGAUCACCCAUGUGGGCUCGUGGAGGGAGUGCAGGAGAAGGCAGUAGGCGCU
apparent Kd [1]: 35.7 nM
apparent Kd [2]: 82.6 nM

ACUCAGUCAGGAUAUAGAGCCGCACGAGAUCGUGACUCGAUCUAGAAGGGACAUGAGGAUCACCCAUGUUAAGA
apparent Kd [1]: 12.7 nM
apparent Kd [2]: 20.8 nM

UCCUUGGAGUCAGGAUAUGUCGACAACGGAAUGACAGAAGGGACUUGGCAGCUUAAUUCUUCAGUACAUGAGGAUCACCCAUGU
apparent Kd [1]: 9.35 nM
apparent Kd [2]: 9.19 nM

CUUUGACGUGAGAAGGUGCAGGGAAUACACAAGCAAGGAUAUCAUGCACAUGAGGAUCACCCAUGUCCUGUAACGUUUGGUGAC
apparent Kd [1]: 437 nM
apparent Kd [2]: 302 nM

CUUCCACGAGGAUAUCCGUUAACGGACAUGAGGAUCACCCAUGUUAUCCUCACGUCAGCAGGAGAAGGCGUCUCAU
apparent Kd [1]: 22.5 nM
apparent Kd [2]: 33 nM

AAGGGCGACGGACAGGAUAUAGUUAUUGUUACAUGAGGAUCACCCAUGUCUCCAGGUCUUUGACGCUAGAAGGGUCCCUCCUCGAC
apparent Kd [3]: 61.2 nM
apparent Kd [4]: 26.5 nM
